According to BindingDB's records for doi:10.1021/jm00037a004 (Research Biochemicals International, 1994):

molecular target: Sodium-dependent dopamine transporter (Rattus norvegicus, UniProt P23977); experiment: Binding affinity for dopamine transporters in rat brain tissue.
In short: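 Crude membrane fraction from rat corpus striatum homogenate. Nonspecific binding defined with 30 μM methylphenidate. Each agent tested at six concentrations in duplicate. Concentration-inhibition curves computer-fit for IC50 ± SEM, converted to Ki = IC50/(1 + [L/Kd]).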

Chain of Sodium-dependent dopamine transporter (P23977 whole entry): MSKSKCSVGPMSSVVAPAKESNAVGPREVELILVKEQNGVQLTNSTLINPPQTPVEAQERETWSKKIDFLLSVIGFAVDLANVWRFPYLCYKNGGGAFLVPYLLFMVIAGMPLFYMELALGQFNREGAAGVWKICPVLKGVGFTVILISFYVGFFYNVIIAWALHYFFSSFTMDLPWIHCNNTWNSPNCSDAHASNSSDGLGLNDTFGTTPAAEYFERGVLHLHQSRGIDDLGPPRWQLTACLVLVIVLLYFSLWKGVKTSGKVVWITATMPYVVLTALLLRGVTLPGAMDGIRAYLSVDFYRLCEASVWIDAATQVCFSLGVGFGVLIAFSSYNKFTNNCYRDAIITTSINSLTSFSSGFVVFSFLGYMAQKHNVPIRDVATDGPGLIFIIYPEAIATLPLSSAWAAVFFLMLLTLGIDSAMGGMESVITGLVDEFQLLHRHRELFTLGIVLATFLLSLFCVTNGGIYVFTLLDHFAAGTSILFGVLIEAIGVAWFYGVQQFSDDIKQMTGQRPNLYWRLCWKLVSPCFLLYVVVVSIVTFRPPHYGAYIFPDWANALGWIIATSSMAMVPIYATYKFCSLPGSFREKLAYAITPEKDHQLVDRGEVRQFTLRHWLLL

Structure (SMILES)	Ki
CC(C)OC(=O)[C@H]1C(c2cc[c]([Sn]([CH3])([CH3])[CH3])cc2)C[C@H]2CCC1N2CCF (stereo partly drawn) [(2S,5R)-8-(2-Fluoro-ethyl)-3-(4-trimethylstannanyl-phenyl)-8-aza-bicyclo[3.2.1]octane-2-carboxylic acid isopropyl ester]	1.15 µM
COC(=O)[C@H]1C(c2cc[c]([Sn]([CH3])([CH3])[CH3])cc2)C[C@H]2CCC1N2CCF (stereo partly drawn) [(2S,5R)-8-(2-Fluoro-ethyl)-3-(4-trimethylstannanyl-phenyl)-8-aza-bicyclo[3.2.1]octane-2-carboxylic acid methyl ester]	> 10 µM
CC(C)OC(=O)[C@H]1C(c2cc[c]([Sn]([CH3])([CH3])[CH3])cc2)C[C@H]2CCC1N2CCCF (stereo partly drawn) [(2S,5R)-8-(3-Fluoro-propyl)-3-(4-trimethylstannanyl-phenyl)-8-aza-bicyclo[3.2.1]octane-2-carboxylic acid isopropyl ester]	> 10 µM
COC(=O)[C@H]1C(c2cc[c]([Sn]([CH3])([CH3])[CH3])cc2)C[C@H]2CCC1N2CCCF (stereo partly drawn) [(2S,5R)-8-(3-Fluoro-propyl)-3-(4-trimethylstannanyl-phenyl)-8-aza-bicyclo[3.2.1]octane-2-carboxylic acid methyl ester]	> 10 µM
